From ChEMBL document CHEMBL5724801, “EUbOPEN Chemogenomics Library - Multiplex” (2024)
Where “and” joins values, the source holds several entries; their conditions need not be identical. Equal entries are not always repeated.

System: U2OS
Assay: Multiplex assay against U2OS
Assay type: toxicity, cell-based
Settings: human
Procedure, shortened: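 Cells stained live at seeding with Hoechst33342, BioTracker Green Microtubule Cytoskeleton Dye, MitoTracker Red and Annexin V Alexa Fluor 680 were imaged on a CQ1 microscope at 37°C and 5% CO2 after compound addition. Their classification by CellPathfinder machine-learning gating ran from Hoechst high-intensity objects versus normal cells, to healthy, pyknosed or fragmented nuclei among normal cells, to mitotic or apoptotic among pyknosed cells. Tubulin, mitochondrial-mass and membrane-permeability phenotypes are per cents of healthy-nucleus cells.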

[1] = 12 h, 1 µM, compound concentration 1 uM
[2] = 12 h, 10 µM, compound concentration 10 uM
[3] = 24 h, 1 µM, compound concentration 1 uM
[4] = 24 h, 10 µM, compound concentration 10 uM
[5] = 48 h, 1 µM, compound concentration 1 uM
[6] = 48 h, 10 µM, compound concentration 10 uM

COc1cc(OC2CCN(C(C)=O)CC2)ccc1C(=O)N1CCC(N2C(=O)OCc3ccccc32)CC1
Population Apoptotic (%) [1]: 50% and 66% | Population Fragmented Nuclei (%) [1]: 22% and 20% | Population Healthy Nuclei (%) [1]: 67% and 69% | Population Hoechst High Intensity Objects (%) [1]: 0% | Population Membrane Permeable-Phenotype (%) [1]: 5% and 11% | Population Mitochondria Different-Phenotype (%) [1]: 3% and 7% | Population Mitotic Cells (%) [1]: 50% and 33% | Population Normal (%) [1]: 99% | Population Pyknosed Nuclei (%) [1]: 9% | Population Tubulin-Different-Phenotype (%) [1]: 3% and 8% | Total Cell Count [1]: 233 and 130 | Population Apoptotic (%) [2]: 72% and 87% | Population Fragmented Nuclei (%) [2]: 23% and 13% | Population Healthy Nuclei (%) [2]: 62% and 77% | Population Hoechst High Intensity Objects (%) [2]: 6% and 1% | Population Membrane Permeable-Phenotype (%) [2]: 18% and 21% | Population Mitochondria Different-Phenotype (%) [2]: 6% and 10% | Population Mitotic Cells (%) [2]: 27% and 12% | Population Normal (%) [2]: 93% and 98% | Population Pyknosed Nuclei (%) [2]: 13% and 9% | Population Tubulin-Different-Phenotype (%) [2]: 12% and 13% | Total Cell Count [2]: 228 and 85 | Population Apoptotic (%) [3]: 82% and 76% | Population Fragmented Nuclei (%) [3]: 20% and 22% | Population Healthy Nuclei (%) [3]: 71% and 68% | Population Hoechst High Intensity Objects (%) [3]: 1% | Population Membrane Permeable-Phenotype (%) [3]: 3% and 7% | Population Mitochondria Different-Phenotype (%) [3]: 2% and 5% | Population Mitotic Cells (%) [3]: 17% and 23% | Population Normal (%) [3]: 98% | Population Pyknosed Nuclei (%) [3]: 8% | Population Tubulin-Different-Phenotype (%) [3]: 2% and 3% | Total Cell Count [3]: 288 and 163 | Population Apoptotic (%) [4]: 81% and 71% | Population Fragmented Nuclei (%) [4]: 21% and 12% | Population Healthy Nuclei (%) [4]: 60% and 80% | Population Hoechst High Intensity Objects (%) [4]: 5% and 2% | Population Membrane Permeable-Phenotype (%) [4]: 9% and 10% | Population Mitochondria Different-Phenotype (%) [4]: 9% and 3% | Population Mitotic Cells (%) [4]: 18% and 28% | Population Normal (%) [4]: 94% and 97% | Population Pyknosed Nuclei (%) [4]: 18% and 7% | Population Tubulin-Different-Phenotype (%) [4]: 4% and 6% | Total Cell Count [4]: 250 and 99 | Population Apoptotic (%) [5]: 80% and 65% | Population Fragmented Nuclei (%) [5]: 17% and 23% | Population Healthy Nuclei (%) [5]: 77% and 66% | Population Hoechst High Intensity Objects (%) [5]: 3% | Population Membrane Permeable-Phenotype (%) [5]: 3% and 10% | Population Mitochondria Different-Phenotype (%) [5]: 1% and 5% | Population Mitotic Cells (%) [5]: 19% and 35% | Population Normal (%) [5]: 96% | Population Pyknosed Nuclei (%) [5]: 5% and 9% | Population Tubulin-Different-Phenotype (%) [5]: 2% and 4% | Total Cell Count [5]: 388 and 213 | Population Apoptotic (%) [6]: 81% and 100% | Population Fragmented Nuclei (%) [6]: 19% and 17% | Population Healthy Nuclei (%) [6]: 66% and 78% | Population Hoechst High Intensity Objects (%) [6]: 5% and 1% | Population Membrane Permeable-Phenotype (%) [6]: 5% and 14% | Population Mitochondria Different-Phenotype (%) [6]: 4% and 6% | Population Mitotic Cells (%) [6]: 18% and 0% | Population Normal (%) [6]: 95% and 98% | Population Tubulin-Different-Phenotype (%) [6]: 3% and 8% | Total Cell Count [6]: 320 and 130
